Test results as given in PMC4196235 (mBio, 2014).
Values after ≈ are worked out from the molar mass of the structure shown.

Legend:
[1] = tested on: rabbit reticulocyte ribosomes; assay: ribosomal damage index, native cytosolic eukaryotic ribosomes; type: biochemical; conditions: 1/IC50 × misreading at IC50/misreading in the absence of the drug × 100
Outline: (§1)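 Misreading gain-of-function assay: firefly luciferase mRNA with His245 CAC replaced by near-cognate Arg245 CGC, alongside wild-type firefly mRNA, translated in vitro with renilla luciferase mRNA as internal control. Misreading is the mutant firefly/renilla ratio relative to the wild-type firefly/renilla ratio.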

[2] = tested on: recombinant bacterial ribosomes with point mutation G1491C in the A site; assay: cell-free ribosomal translation assay, G1491C mutant; type: biochemical, Mycobacterium smegmatis
Outline: (§2)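 Purified 70S hybrid ribosomes, wild-type or carrying the single A-site point mutation, came from M. smegmatis strains with a single rRNA operon. Each was translated with firefly luciferase mRNA, 40% (vol/vol) M. smegmatis S100 extract, amino acids, 0.4 mg/ml tRNAs and S30 premix energy, plus serially diluted test compound, for 35 min at 37°C. Luciferase luminescence gave IC50s (triplicate means ± SD), expressed as mutant/wild-type IC50 ratio.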

[3] = tested on: hybrid bacterial ribosomes carrying the cytoplasmic A site; assay: cell-free translation assay, cytosolic hybrid ribosomes; type: biochemical, Homo sapiens; conditions: firefly luciferase synthesis, mean ± SD, triplicate
Outline: (§3)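 Hybrid 70S ribosomes purified from recombinant Mycobacterium smegmatis strains derived from a ΔrrnB single-rRNA-operon strain. Reactions contained 0.25 µM ribosomes, 4 µg firefly luciferase mRNA, 40% (vol/vol) M. smegmatis S100 extract, 200 µM amino acids and 0.4 mg/ml tRNAs, with S30 premix as energy source. Serially diluted test compound added; 37°C for 35 min, stopped on ice. Luciferase luminescence read; IC50 from dose-response curves; mean ± SD, triplicate.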

[4] = tested on: hybrid bacterial ribosomes carrying the mitochondrial mutant A1555G deafness A site; assay: cell-free translation assay, mitochondrial deafness hybrid ribosomes; type: biochemical, Homo sapiens; conditions: firefly luciferase synthesis, mean ± SD, triplicate
Outline: as §3

S. aureus MRSA AG041 = assay: neutropenic murine model of Staphylococcus aureus septicemia; type: in vivo; conditions: at the highest dose tested; subcutaneous (Fig. 2C and F)
[5] = tested on: mitochondrial hybrid ribosomes; assay: ribosomal damage index; type: biochemical, Homo sapiens; conditions: 1/IC50 × misreading at IC50/misreading in the absence of the drug × 100
Outline: as §1

[6] = tested on: Staphylococcus aureus (MRSA) isolates; assay: MIC by broth microdilution, clinical isolates; type: cell-based
Outline: (§4)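 Clinical isolates from a university diagnostic microbiology department. MIC determined by broth microdilution in microtiter plates, incubated overnight.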

[7] = tested on: Escherichia coli isolates; assay: MIC by broth microdilution, clinical isolates; type: cell-based
Outline: as §4

[8] = tested on: cytosolic hybrid ribosomes; assay: ribosomal damage index, cytosolic hybrid; type: biochemical, Homo sapiens; conditions: 1/IC50 × misreading at IC50/misreading in the absence of the drug × 100
Outline: as §1

[9] = tested on: rabbit reticulocyte ribosomes; assay: in vitro translation in rabbit reticulocyte lysate; type: biochemical; conditions: firefly luciferase synthesis, mean ± SD, triplicate
Outline: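 Cell-free translation in rabbit reticulocyte lysate with firefly luciferase mRNA and serially diluted test compound. Incubated 37°C for 35 min, stopped on ice, then luciferase luminescence measured. IC50 is the concentration halving functional luciferase synthesis, taken from dose-response curves; mean ± SD, triplicate.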

[10] = tested on: hybrid bacterial ribosomes carrying the mitochondrial A site; assay: cell-free translation assay, mitochondrial hybrid ribosomes; type: biochemical, Homo sapiens; conditions: firefly luciferase synthesis, mean ± SD, triplicate
Outline: as §3

[11] = tested on: mitochondrial A1555G mutant hybrid ribosomes; assay: ribosomal damage index, mitochondrial A1555G mutant hybrid; type: biochemical, Homo sapiens; conditions: 1/IC50 × misreading at IC50/misreading in the absence of the drug × 100
Outline: as §1

[12] = tested on: recombinant bacterial ribosomes with point mutation A1408G in the A site; assay: cell-free ribosomal translation assay, A1408G mutant; type: biochemical, Mycobacterium smegmatis
Outline: as §2

outer hair cells = assay: quantification of outer hair cell loss in cochlear surface preparations; type: in vivo; conditions: guinea pig, 140 mg/kg, 14 days
Outline: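 Guinea pigs dosed subcutaneously once daily for 14 days. After the final ABR (3 weeks post-treatment), cochleae were split into apical, middle and basal segments. Segments were permeabilized in 3% Triton X-100 for 30 min at RT, washed in PBS and stained with rhodamine phalloidin (1:100) for 1 h at RT. Consecutive 0.19-mm fields from the apex were scored blind for missing outer hair cells against a normative database.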

[13] = general toxicity in the guinea pig chronic ototoxicity study; type: in vivo
Outline: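 Male Hartley guinea pigs, about 200 g initially, acclimated 1 week. […] Animals were followed for death and body weight through the study, which included ABR testing before treatment and 3 weeks after treatment ended.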

## NC[C@@H]1O[C@H](O[C@H]2[C@@H](O)[C@H](O[C@@H]3[C@@H](O)[C@H](N)C[C@H](N)[C@H]3O[C@H]3O[C@H](CO)[C@@H](O)[C@H](O)[C@H]3N)O[C@@H]2CO)[C@H](N)[C@@H](O)[C@@H]1O [Paromomycin]
[1]
  Ribosomal damage index: Rabbit ribosomes: 120.0
[2]
  ratio of the IC50 for the C1491 mutant ribosomes to the IC50 for the wild-type ribosomes: 520
[3]
  IC50 with eukaryotic A sites in the ribosome: Cytosolic wild-type: 9.89 ± 2.73 mg/L
[4]
  IC50 with eukaryotic A sites in the ribosome: Mitochondrial mutant A1555G: 5.77 ± 2.32 mg/L
S. aureus MRSA AG041
  bacterial burden in the kidney: below detectable limits
[5]
  Ribosomal damage index: Mitochondrial wild-type: 5.0
[6]; S. aureus (MRSA) clinical isolate AG 038
  MIC: 4 mg/L (≈ 6.5 µM)
[6]; S. aureus (MRSA) clinical isolate AG 039
  MIC: > 256 mg/L
[6]; S. aureus (MRSA) clinical isolate AG 042
  MIC: > 256 mg/L
[6]; S. aureus (MRSA) clinical isolate AG 044
  MIC: 4 to 8 mg/L (≈ 6.5 to 13 µM)
[6]; S. aureus (MRSA) clinical isolate AG 045
  MIC: 4 mg/L (≈ 6.5 µM)
[7]; E. coli clinical isolate AG 001
  MIC: 16 to 32 mg/L (≈ 26 to 52 µM)
[7]; E. coli clinical isolate AG 002
  MIC: 8 to 16 mg/L (≈ 13 to 26 µM)
[7]; E. coli clinical isolate AG 003
  MIC: 8 to 16 mg/L (≈ 13 to 26 µM)
[7]; E. coli clinical isolate AG 055
  MIC: 8 to 16 mg/L (≈ 13 to 26 µM)
[8]
  Ribosomal damage index: Cytosolic wild-type: 40.0
[9]
  IC50 with eukaryotic A sites in the ribosome: Rabbit reticulocytes: 9.55 ± 4.94 mg/L
[10]
  IC50 with eukaryotic A sites in the ribosome: Mitochondrial wild-type: 50.66 ± 13.33 mg/L
[11]
  Ribosomal damage index: Mitochondrial mutant A1555G: 125.0
[12]
  ratio of the IC50 for the G1408 mutant ribosomes to the IC50 for the wild-type ribosomes: 13

## NCC1OC(OC2C(CO)OC(OC3C(O)C(N)CC(N)C3OC3OC(CO)C(OCCCc4ccccc4)C(O)C3N)C2O)C(N)C(O)C1O (stereo not shown) [4′-O-(3-Phenylpropyl) paromomycin]
[3]
  IC50 with eukaryotic A sites in the ribosome: Cytosolic wild-type: 268.57 ± 54.97 mg/L
[4]
  IC50 with eukaryotic A sites in the ribosome: Mitochondrial mutant A1555G: 105.68 ± 39.23 mg/L
[10]
  IC50 with eukaryotic A sites in the ribosome: Mitochondrial wild-type: 49.85 ± 15.39 mg/L

## NC[C@@H]1O[C@H](O[C@H]2[C@@H](O)[C@H](O[C@@H]3[C@@H](O)[C@H](N)C[C@H](N)[C@H]3O[C@H]3O[C@@H]4CO[C@@H](CCc5ccccc5)O[C@H]4[C@H](O)[C@H]3N)O[C@@H]2CO)[C@H](N)[C@@H](O)[C@@H]1O [4′,6′-O-(3-Phenylpropylidene) paromomycin]
[3]
  IC50 with eukaryotic A sites in the ribosome: Cytosolic wild-type: 150.5 ± 28.0 mg/L
[4]
  IC50 with eukaryotic A sites in the ribosome: Mitochondrial mutant A1555G: 126.9 ± 54.4 mg/L
[10]
  IC50 with eukaryotic A sites in the ribosome: Mitochondrial wild-type: 305.7 ± 74.1 mg/L

## NC[C@@H]1O[C@H](O[C@H]2[C@@H](O)[C@H](O[C@@H]3[C@@H](O)[C@H](N)C[C@H](N)[C@H]3O[C@H]3O[C@H](CO)C[C@H](O)[C@H]3N)O[C@@H]2CO)[C@H](N)[C@@H](O)[C@@H]1O [4′ Deoxy paromomycin]
[3]
  IC50 with eukaryotic A sites in the ribosome: Cytosolic wild-type: 28.4 ± 13.8 mg/L
[4]
  IC50 with eukaryotic A sites in the ribosome: Mitochondrial mutant A1555G: 24.2 ± 10.5 mg/L
[9]
  IC50 with eukaryotic A sites in the ribosome: Rabbit reticulocytes: 17.3 ± 4.2 mg/L
[10]
  IC50 with eukaryotic A sites in the ribosome: Mitochondrial wild-type: 74.1 ± 12.4 mg/L

## CNC(C)C1CCC(N)C(OC2C(N)CC(N)C(OC3OCC(C)(O)C(NC)C3O)C2O)O1 (stereo not shown) [Gentamicin]
Outer hair cells
  loss of outer hair cells in cochleae: steep rise of hair cell loss from the middle cochlea to complete loss at the base
Outer hair cells; listed as gentamicin
  loss of outer hair cells in cochleae: extensive loss of outer hair cells
[13]; doses below 160 mg/kg
  signs of general toxicity: significant weight loss
[13]; doses exceeding 160 mg/kg
  signs of general toxicity: death
